Article PMC5395284 (Journal of Experimental Pharmacology, 2017)

Columns and labels:
[1] = assay type: in vivo, Wistar rat
[2] = assay type: in vivo, Wistar rat; remark: listed apart in the source
[3] = test system: hyperlipidemic Wistar rats; experiment: Plasma lipid levels; assay type: in vivo, Wistar rat; conditions: 4 weeks treatment; for reduction in total cholesterol level: plasma, in comparison to lipid control
Wistar rat brain = experiment: Brain neurotransmitter levels; assay type: in vivo; conditions: 4 weeks treatment
Outline: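 Wistar rats on high-fat diet for up to 4 weeks, caged ≤6 per cage at 25°C±2°C. Groups: control, oral SSRI test compound 20 mg/kg b.w., statin test compound 40 mg/kg b.w., or both, for 4 weeks. Brain (100 mg) homogenized in 1 mL 0.1 M perchloric acid with 0.05% EDTA, centrifuged 18,000 rpm, 10 min, 4°C. Mean±SD, n=6; p<0.05 versus lipid control.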

[4] = after 2-week dosing of FLX; cited from earlier work
[5] = STT+FLX for 4 weeks compared to STT-alone treatment
[6] = STT+FLX compared to STT monotherapy

Q: For `CCC(C)(C)C(=O)O[C@H]1C[C@@H](C)C=C2C=C[C@H](C)[C@H](CC[C@@H]3C[C@@H](O)CC(=O)O3)[C@H]21` [STT, simvastatin], which “increase in AUC in plasma” value [1, 5] is on record?
A: 41.6%

Q: What about the “increase in Cmax in plasma” value [1, 5] of the same molecule?
A: 57.9%

Q: What about the “percentage increase in AUC0−t in brain” value [2, 6] of the same molecule?
A: 79%

Q: And the “effect on plasma HDL level” value ([3]; versus lipid control)?
A: increase in plasma HDL level

Q: And the “effect on plasma triglyceride level” value ([3]; versus lipid control)?
A: significant reduction

Q: And the “reduction in total cholesterol level” value [3]?
A: 41.6%

Q: And the “brain concentration of 5-hydroxytryptamine (5HT)” value (Wistar rat brain; mean±SD, n=6)?
A: 0.45 ± 0.14 µg/g

Q: And the “effect on brain level of HIAA” value (Wistar rat brain; versus control)?
A: unaffected

Q: What about the “effect on brain level of dopamine” value (Wistar rat brain; versus control) of the same molecule?
A: unaffected

Q: Which “accumulation in the brain relative to plasma” value ([2]; after multiple-dose administration) does the source give for `CNCCC(Oc1ccc(C(F)(F)F)cc1)c1ccccc1` (stereo not drawn) [FLX, fluoxetine] here?
A: multifold higher

Q: And the “effect on plasma triglyceride level” value ([3]; versus lipid control)?
A: failed to produce any significant effect

Q: And the “reduction in total cholesterol level” value [3]?
A: 16.3%

Q: And the “brain concentration of 5-hydroxytryptamine (5HT)” value (Wistar rat brain; mean±SD, n=6)?
A: 0.62 ± 0.15 µg/g

Q: What about the “brain concentration of dopamine” value (Wistar rat brain; mean±SD, n=6) of the same molecule?
A: 1.48 ± 0.14 µg/g

Q: And the “effect on brain level of HIAA” value (Wistar rat brain; versus control)?
A: failed to alter

Q: With `COc1ccc2[nH]c([S+]([O-])Cc3ncc(C)c(OC)c3C)nc2c1` (stereo not drawn) [omeprazole] as the molecule, how does the increase in bioavailability [4] read?
A: 7.1 fold

Q: With `CCC(C)(C)C(=O)O[C@H]1C[C@@H](C)C=C2C=C[C@H](C)[C@H](CC[C@@H](O)C[C@@H](O)CC(=O)O)[C@H]21` [STA, simvastatin acid] as the molecule, how does the “reduction in bioavailability (AUC0−∞) in plasma” value [1, 6] read?
A: 36%

Q: Which increase in bioavailability [4] does the source give for `COc1ccc2c(c1)[C@]13CCCC[C@@H]1[C@H](C2)N(C)CC3` [dextromethorphan] here?
A: 27 fold
